The source made the active and inactive calls. The rule behind the calls is not given here.
How the values were obtained:
U-937 [1] = assay: Induction of granulocytic differentiation in human U937 cells assessed as increase in CD11c expression at 5 uM after 48 hrs by FACS method; assay type: functional
Summary of the method: (§1)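 Granulocytic differentiation in U937 cells at 0.1, 1, 5, 10 and 25 μM for 24 and 48 h, with reference drugs at 5 μM as positive controls. Read-out was the percentage of CD11c-positive, propidium iodide-negative cells.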

U-937 [2] = assay: Induction of cell cycle arrest in human U937 cells assessed as accumulation at S phase at 5 uM after 48 hrs by propidium iodide staining based FACS method; assay type: functional
Summary of the method: (§2)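 U937 cells treated at 0.1, 1, 5, 10 and 25 μM for 24 and 48 h, with reference drugs at 5 μM as positive controls. Cell-cycle distribution measured, with accumulation in S phase scored.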

U-937 [3] = assay: Induction of apoptosis in human U937 cells assessed as accumulation at pre-G1 phase at 5 uM after 48 hrs by propidium iodide staining based FACS method; assay type: functional
Summary of the method: (§3)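 U937 cells exposed to 0.1, 1, 5, 10 and 25 μM for 24 and 48 h. Reference drugs at 5 μM served as positive controls. Apoptosis taken as the percentage of cells in the pre-G1 peak.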

Histone deacetylase 1 = Histone deacetylase 1 (Homo sapiens, UniProt Q13547); assay: Inhibition of human recombinant HDAC1 using histone H3 substrate pre-incubated at room temperature for 15 mins before substrate addition by fluorimetric assay
Chain of Histone deacetylase 1 (Q13547 whole entry): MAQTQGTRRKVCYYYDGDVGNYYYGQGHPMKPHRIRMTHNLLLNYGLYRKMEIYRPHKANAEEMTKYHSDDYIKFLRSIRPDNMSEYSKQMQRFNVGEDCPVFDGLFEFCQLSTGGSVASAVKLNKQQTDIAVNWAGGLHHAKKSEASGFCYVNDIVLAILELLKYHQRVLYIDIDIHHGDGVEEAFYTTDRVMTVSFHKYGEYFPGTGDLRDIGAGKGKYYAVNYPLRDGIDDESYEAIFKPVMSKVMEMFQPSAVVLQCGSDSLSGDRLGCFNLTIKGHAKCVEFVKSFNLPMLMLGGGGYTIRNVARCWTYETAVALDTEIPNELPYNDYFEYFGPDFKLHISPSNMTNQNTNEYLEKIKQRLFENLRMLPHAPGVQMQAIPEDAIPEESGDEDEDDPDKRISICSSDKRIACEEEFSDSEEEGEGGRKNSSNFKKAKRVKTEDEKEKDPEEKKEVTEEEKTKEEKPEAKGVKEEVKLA

[4] = molecular target: T1, Protein deacetylase HDAC6 (Homo sapiens, UniProt Q9UBN7); assay: Inhibition of human recombinant HDAC6 pre-incubated at room temperature for 15 min before substrate addition by fluorimetric assay
T1 sequence (Q9UBN7 whole entry): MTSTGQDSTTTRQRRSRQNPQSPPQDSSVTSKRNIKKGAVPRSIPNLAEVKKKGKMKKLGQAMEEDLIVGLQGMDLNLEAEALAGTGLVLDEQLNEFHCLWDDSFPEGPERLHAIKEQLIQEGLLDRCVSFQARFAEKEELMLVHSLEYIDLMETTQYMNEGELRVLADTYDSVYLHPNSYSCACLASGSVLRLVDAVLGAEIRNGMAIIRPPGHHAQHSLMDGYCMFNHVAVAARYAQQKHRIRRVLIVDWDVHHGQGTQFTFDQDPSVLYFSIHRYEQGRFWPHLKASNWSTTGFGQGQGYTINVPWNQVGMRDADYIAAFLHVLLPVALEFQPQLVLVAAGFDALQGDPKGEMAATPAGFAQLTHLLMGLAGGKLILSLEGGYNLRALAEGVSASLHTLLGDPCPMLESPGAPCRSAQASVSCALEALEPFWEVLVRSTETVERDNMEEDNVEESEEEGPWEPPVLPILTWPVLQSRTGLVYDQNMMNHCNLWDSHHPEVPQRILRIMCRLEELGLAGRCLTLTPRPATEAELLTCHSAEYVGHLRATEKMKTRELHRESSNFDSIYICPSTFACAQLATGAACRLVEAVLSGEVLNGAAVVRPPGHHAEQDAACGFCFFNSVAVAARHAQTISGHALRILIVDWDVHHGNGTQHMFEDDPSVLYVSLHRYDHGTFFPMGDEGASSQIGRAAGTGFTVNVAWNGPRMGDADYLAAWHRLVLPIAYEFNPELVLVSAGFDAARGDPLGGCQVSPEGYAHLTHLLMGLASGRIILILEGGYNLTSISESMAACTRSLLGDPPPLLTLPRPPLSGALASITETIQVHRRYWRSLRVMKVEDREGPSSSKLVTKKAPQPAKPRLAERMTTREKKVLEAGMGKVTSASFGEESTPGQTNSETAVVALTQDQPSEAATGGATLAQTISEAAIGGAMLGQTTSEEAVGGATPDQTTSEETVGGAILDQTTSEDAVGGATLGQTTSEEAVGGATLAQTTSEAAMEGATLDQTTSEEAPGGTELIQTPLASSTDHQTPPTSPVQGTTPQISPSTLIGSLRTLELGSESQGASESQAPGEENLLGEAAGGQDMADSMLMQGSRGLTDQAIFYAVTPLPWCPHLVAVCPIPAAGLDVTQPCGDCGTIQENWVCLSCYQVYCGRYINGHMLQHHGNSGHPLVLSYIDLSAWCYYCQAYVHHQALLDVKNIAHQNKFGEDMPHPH

Histone deacetylase 4 = Histone deacetylase 4 (Homo sapiens, UniProt P56524); assay: Inhibition of human recombinant HDAC4 using non-histone trifluoroacetyl lysine substrate pre-incubated at room temperature for 15 mins before substrate addition by fluorimetric assay
Chain of Histone deacetylase 4 (P56524 whole entry): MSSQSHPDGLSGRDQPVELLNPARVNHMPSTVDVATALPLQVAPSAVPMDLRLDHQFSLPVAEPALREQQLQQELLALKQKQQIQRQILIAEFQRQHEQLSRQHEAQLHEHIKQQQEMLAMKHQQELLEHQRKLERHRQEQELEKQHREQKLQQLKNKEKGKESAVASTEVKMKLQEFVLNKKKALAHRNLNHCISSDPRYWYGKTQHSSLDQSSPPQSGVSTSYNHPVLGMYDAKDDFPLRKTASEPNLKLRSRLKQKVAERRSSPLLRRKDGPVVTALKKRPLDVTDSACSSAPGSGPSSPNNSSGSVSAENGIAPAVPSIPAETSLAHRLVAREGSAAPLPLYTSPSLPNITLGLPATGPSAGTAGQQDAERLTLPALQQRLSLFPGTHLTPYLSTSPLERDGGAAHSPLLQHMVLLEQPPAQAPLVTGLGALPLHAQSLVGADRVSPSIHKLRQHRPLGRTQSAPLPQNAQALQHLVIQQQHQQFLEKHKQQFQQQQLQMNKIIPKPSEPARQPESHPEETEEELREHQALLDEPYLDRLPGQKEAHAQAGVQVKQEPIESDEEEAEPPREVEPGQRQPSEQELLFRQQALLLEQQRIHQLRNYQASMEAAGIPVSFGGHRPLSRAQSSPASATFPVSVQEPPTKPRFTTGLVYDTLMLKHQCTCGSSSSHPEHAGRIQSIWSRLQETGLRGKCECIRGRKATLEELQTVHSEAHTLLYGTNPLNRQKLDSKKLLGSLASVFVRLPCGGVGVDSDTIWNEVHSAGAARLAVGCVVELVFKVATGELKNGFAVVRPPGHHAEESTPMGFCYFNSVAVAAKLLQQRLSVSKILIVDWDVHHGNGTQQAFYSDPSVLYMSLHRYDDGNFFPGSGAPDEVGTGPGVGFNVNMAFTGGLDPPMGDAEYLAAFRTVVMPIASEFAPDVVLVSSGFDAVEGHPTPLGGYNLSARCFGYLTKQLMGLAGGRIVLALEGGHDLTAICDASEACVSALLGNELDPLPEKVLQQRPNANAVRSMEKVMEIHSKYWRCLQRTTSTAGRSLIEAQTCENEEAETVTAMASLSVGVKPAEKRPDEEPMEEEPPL

A549 = assay: Antiproliferative activity against human A549 cells after 48 hrs by MTT assay; assay type: functional, cell-based; conditions: A549, 48 h
Summary of the method: (§4)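 Solid tumour cells grown in RPMI with 10% fetal calf serum and penicillin. Exponentially growing cells seeded in sextuplicate in 96-well plates (3 × 10³ cells/well), treated 24 h later at 1 to 50 μM for 48 h. Viability read by MTT.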

[5] = Antiproliferative activity against human KG1 cells after 48 hrs by Cell Titer GLo Assay; assay type: functional, cell-based; conditions: KG-1, 48 h
Summary of the method: (§5)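 AML cells grown in RPMI with 10% fetal calf serum, antibiotics, amphotericin-B, 10 mM HEPES and 2 mM glutamine, kept at 200 000 cells/mL. Exponentially growing cells seeded in duplicate in 6-well plates (2 × 10⁵ cells/well), treated 24 h later at 1 to 50 μM for 48 h. Viability by Cell Titer GLo.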

U-937 [6] = assay: Induction of granulocytic differentiation in human U937 cells assessed as increase in CD11c expression after 48 hrs by FACS method; assay type: functional, cell-based; summary of the method: as §1
HEL = assay: Antiproliferative activity against human HEL cells after 48 hrs by Cell Titer GLo Assay; assay type: functional, cell-based; summary of the method: as §5
MDA-MB-468 = assay: Antiproliferative activity against human MDA-MB-468 cells after 48 hrs by MTT assay; assay type: functional, cell-based; conditions: MDA-MB-468, 48 h; summary of the method: as §4
[7] = Antiproliferative activity against human U937 cells after 48 hrs by Cell Titer GLo Assay; assay type: functional, cell-based; conditions: U-937, 48 h; summary of the method: as §5
MOLM-13 = assay: Antiproliferative activity against human MOLM13 cells after 48 hrs by Cell Titer GLo Assay; assay type: functional, cell-based; conditions: MOLM-13, 48 h; summary of the method: as §5
SW-620 = assay: Antiproliferative activity against human SW620 cells after 48 hrs by MTT assay; assay type: functional, cell-based; conditions: SW-620, 48 h; summary of the method: as §4
cells = assay type: functional; conditions: Homo sapiens, U-937, 24 h
M14 = assay: Antiproliferative activity against human M14 cells after 48 hrs by MTT assay; assay type: functional, cell-based; conditions: M14, 48 h; summary of the method: as §4
[8] = Antiproliferative activity against human HCT116 cells after 48 hrs by MTT assay; assay type: functional, cell-based; conditions: HCT-116, 48 h; summary of the method: as §4
U-937 [9] = assay: Induction of cell cycle arrest in human U937 cells assessed as accumulation at S phase at 0.1 to 25 uM after 48 hrs by propidium iodide staining based FACS method; assay type: functional; summary of the method: as §2
HCC1937 = assay: Antiproliferative activity against human HCC1937 cells after 48 hrs by MTT assay; assay type: functional, cell-based; conditions: HCC1937, 48 h; summary of the method: as §4
[10] = Antiproliferative activity against human SANTO cells after 48 hrs by MTT assay; assay type: functional, cell-based; summary of the method: as §4
U2OS = assay: Antiproliferative activity against human U2OS cells after 48 hrs by MTT assay; assay type: functional, cell-based; summary of the method: as §4
U-937 [11] = assay: Induction of apoptosis in human U937 cells assessed as accumulation at pre-G1 phase after 48 hrs by propidium iodide staining based FACS method; assay type: functional, cell-based; summary of the method: as §3
[12] = Antiproliferative activity against human HL60 cells after 48 hrs by Cell Titer GLo Assay; assay type: functional, cell-based; conditions: HL-60, 48 h; summary of the method: as §5
U-937 [13] = assay: Induction of cell cycle arrest in human U937 cells assessed as accumulation at S phase at 1 uM after 48 hrs by propidium iodide staining based FACS method; assay type: functional; summary of the method: as §2
U-937 [14] = assay: Induction of apoptosis in human U937 cells assessed as accumulation at pre-G1 phase at 25 uM after 48 hrs by propidium iodide staining based FACS method; assay type: functional; summary of the method: as §3
U-937 [15] = conditions: Homo sapiens, at 2.5 µM

## Nc1ccccc1NC(=O)c1ccc(CNC(=O)OCc2cccnc2)cc1 [ENTINOSTAT]
U-937 [1]
  Activity: 47%

## O=C(CCCCCCC(=O)Nc1ccccc1)NO [VORINOSTAT]
U-937 [2]
  Activity: Active
U-937 [3]
  Activity: 48%

## O=C(/C=C/c1ccc(-c2nnc(Cc3c[nH]c4ccccc34)o2)cc1)NO
Histone deacetylase 1
  IC50: 0.6 µM
[4]
  IC50: 0.03 µM
Histone deacetylase 4
  IC50: 15.2 µM

## Nc1ccccc1NC(=O)/C=C/c1ccc(Cc2nnc(Cc3cccc4ccccc34)o2)cc1
Histone deacetylase 1
  IC50: 4.1 µM
[4]
  IC50: > 20 µM
Histone deacetylase 4
  IC50: > 20 µM

## O=C(NO)c1ccc(-c2nnc(Cc3cccc4ccccc34)o2)cc1
Histone deacetylase 1
  IC50: 9.9 µM
[4]
  IC50: 4.1 µM
Histone deacetylase 4
  IC50: > 20 µM

## O=C(/C=C/c1ccc(-c2nnc(Cc3cccc4ccccc34)o2)cc1)NO
Histone deacetylase 1
  IC50: 0.8 µM
[4]
  IC50: 0.06 µM
Histone deacetylase 4
  IC50: > 20 µM

## Nc1ccccc1NC(=O)c1ccc(Cc2nnc(Cc3cccc4ccccc34)o2)cc1
A549
  IC50: 23.6 µM
Histone deacetylase 1
  IC50: 0.2 µM
[5]
  IC50: 1.8 µM
U-937 [6]
  Activity: Dose-dependent effect
U-937 [1]
  Activity: 45%
HEL
  IC50: 2 µM
MDA-MB-468
  IC50: 19.6 µM
[7]
  IC50: 1.8 µM
MOLM-13
  IC50: 1.6 µM
[4]
  IC50: 8.9 µM
SW-620
  IC50: 6.7 µM
cells
  inhibition at 2.5 µM: 75%
M14
  IC50: 43.3 µM
[8]
  IC50: 24.7 µM
U-937 [9]
  Activity: Active
Histone deacetylase 4
  IC50: > 20 µM
HCC1937
  IC50: 29.8 µM
[10]
  IC50: 17.4 µM
U2OS
  IC50: 20.4 µM
U-937 [11]
  Activity: Dose-dependent effect
[12]
  IC50: 2.8 µM
U-937 [13]
  Activity: Active

## Nc1ccccc1NC(=O)/C=C/c1ccc(-c2nnc(Cc3cccc4ccccc34)o2)cc1
Histone deacetylase 1
  IC50: 1 µM
U-937 [6]
  Activity: Dose-dependent effect
[4]
  IC50: > 20 µM
Histone deacetylase 4
  IC50: > 20 µM

## Nc1ccccc1NC(=O)/C=C/c1ccc(-c2nnc(Cc3ccc4ccccc4c3)o2)cc1
Histone deacetylase 1
  IC50: 2.4 µM
[4]
  IC50: > 20 µM
Histone deacetylase 4
  IC50: > 20 µM

## O=C(/C=C/c1ccc(Cc2nnc(Cc3cccc4ccccc34)o2)cc1)NO
A549
  IC50: 29.5 µM
Histone deacetylase 1
  IC50: 0.2 µM
[5]
  IC50: 2.6 µM
U-937 [6]
  Activity: Dose-dependent effect
HEL
  IC50: 4.1 µM
MDA-MB-468
  IC50: 18.4 µM
[7]
  IC50: 7.8 µM
MOLM-13
  IC50: 2.2 µM
[4]
  IC50: 0.03 µM
SW-620
  IC50: 5.1 µM
M14
  IC50: 45 µM
[8]
  IC50: 21.3 µM
Histone deacetylase 4
  IC50: > 20 µM
HCC1937
  IC50: 33.6 µM
U-937 [14]
  Activity: 74%
[10]
  IC50: 24 µM
U2OS
  IC50: 50 µM
U-937 [3]
  Activity: 58%
U-937 [11]
  Activity: Dose-dependent effect
[12]
  IC50: 6 µM
U-937 [15]
  inhibition: Active

## O=C(NO)c1ccc(Cc2nnc(Cc3cccc4ccccc34)o2)cc1
Histone deacetylase 1
  IC50: 0.2 µM
[4]
  IC50: 1.2 µM
U-937 [9]
  Activity: Active
Histone deacetylase 4
  IC50: 7.8 µM
U-937 [11]
  Activity: Dose-dependent effect

## Nc1ccccc1NC(=O)c1ccc(-c2nnc(Cc3cccc4ccccc34)o2)cc1
Histone deacetylase 1
  IC50: 0.3 µM
U-937 [6]
  Activity: Dose-dependent effect
[4]
  IC50: 16.1 µM
Histone deacetylase 4
  IC50: > 20 µM

## Nc1ccccc1NC(=O)/C=C/c1ccc(-c2nnc(Cc3c[nH]c4ccccc34)o2)cc1
Histone deacetylase 1
  IC50: 1.5 µM
[4]
  IC50: > 20 µM
Histone deacetylase 4
  IC50: > 20 µM

Reference: ChEMBL document CHEMBL3351281, “1,3,4-Oxadiazole-containing histone deacetylase inhibitors: anticancer activities in cancer cells” (J Med Chem, 2014)
